MrgX1 ag – agonists of human MrgX1 receptor, primary screen, HEK293 cells, Fluo-4 calcium flux; AID 588627, 2011; Mas-related G-protein coupled receptor member X1 (Homo sapiens), Q96LB2; Fluo-4 calcium fluorescence, agonist mode; active compounds read high; actives 0.44% (n = 310,000); B-score at 10 µM;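 active means calcium response B-score plate-corrected fluorescence ratio at least 3 library SD, with starting fluorescence B-score inside 5 SD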
Target sequence (Q96LB2 whole entry, looked up): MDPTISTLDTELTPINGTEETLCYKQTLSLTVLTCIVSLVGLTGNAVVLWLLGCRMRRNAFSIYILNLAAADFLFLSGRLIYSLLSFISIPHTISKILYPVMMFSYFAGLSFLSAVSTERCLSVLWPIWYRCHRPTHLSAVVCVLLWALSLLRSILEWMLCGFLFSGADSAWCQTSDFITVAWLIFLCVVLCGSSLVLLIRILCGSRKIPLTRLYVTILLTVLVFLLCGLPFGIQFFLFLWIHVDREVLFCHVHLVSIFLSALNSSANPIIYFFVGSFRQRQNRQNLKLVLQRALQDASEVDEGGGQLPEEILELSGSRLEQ
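System – MrgX1-expressing HEK293 cells · Incubation – cells plated overnight, dye loaded 0.5 h 37 °C, 0.5 h room temperature · Technique – kinetic Fluo-4 NW fluorescence of intracellular calcium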
RGS4 pot – RGS4 potentiators or activators, primary screen, cell-based, HEK293 M3R inducible RGS4, calcium flux; B-score at 10 µM; carbachol calcium flux Fluo4; active compounds read low; actives 0.92% (n = 310,000); AID 463111, 2010;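 active means B-score of the integrated calcium signal more than 4 SD below the library mean, with starting fluorescence not abnormally high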;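 further: negative B-score means reduced calcium response which marks RGS4 activation or potentiation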
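Also added: carbachol at ECmax as muscarinic agonist stimulus; Assay system: HEK293 cells with stable M3R and inducible RGS4; Timing: overnight RGS4 induction, 30 min dye load 37 °C, 20 min compound RT; Measured by: Fluo4-AM (2 µM) calcium-flux fluorescence, kinetic read.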
MrgX1 antagonist – antagonists of human MrgX1 receptor, primary screen, HEK293 cells, Fluo-4 calcium flux | B-score at 10 µM | AID 588676, 2011 | actives 1.3% (n = 310,000) | BAM8-22 antagonism; active compounds read low | Mas-related G-protein coupled receptor member X1 (Homo sapiens), Q96LB2;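 active means calcium-response B-score plate-corrected more than 3 library SD below zero, starting fluorescence within 5 deviations, no agonist response on first addition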;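 further: peak minus trough fluorescence over baseline after final BAM8-22 challenge near maximal dose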
MrgX1 allo act – positive allosteric modulators of MrgX1, primary screen, HEK293 cells, Fluo-4 calcium flux. B-score at 10 µM. actives 0.63% (n = 310,000). FDSS; active compounds read high. AID 588675, 2011;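 active means plate-corrected calcium response at least 3 library SD above typical, normal starting fluorescence, not activating the receptor alone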;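 further: compound read alongside a low EC10 to EC30 dose of BAM8-22 agonist; peak minus trough fluorescence over baseline measured at the second addition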
RGS4 block – RGS4 inhibitors, primary screen, cell-based, HEK293 M3R inducible RGS4, calcium flux; Fluo-4 calcium flux; active compounds read high; triggered by carbachol at its EC20; B-score at 10 µM; actives 0.45% (n = 310,000);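 active means B-score, a plate-corrected calcium signal, over three deviations above library mean, with baseline fluorescence within five deviations of library mean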;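 further: RGS4 expression induced by doxycycline in cells with stable M3 receptor; B-score is computed from the integrated fluorescence ratio over baseline after carbachol; higher B-score means a larger calcium signal and so more RGS4 inhibition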
Target sequence (P49798 whole entry, looked up): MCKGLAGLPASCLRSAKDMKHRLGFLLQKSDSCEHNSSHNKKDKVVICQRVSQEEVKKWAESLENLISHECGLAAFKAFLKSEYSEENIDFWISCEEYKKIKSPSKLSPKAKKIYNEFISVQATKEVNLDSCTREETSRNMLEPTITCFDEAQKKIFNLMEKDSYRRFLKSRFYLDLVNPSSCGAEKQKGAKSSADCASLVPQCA
MrgX1 ag reconf – MrgX1 receptor agonists, duplicate retest, confirmation, HEK293 cells, Fluo-4 calcium flux; actives 78% (n = 600); activation, % at 10 µM; shares compounds with MrgX1 ag; Fluo-4 calcium fluorescence, FDSS;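 active means calcium signal rise, corrected for plate position, at least 3 library SD high, with starting brightness within 5 such deviations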; further: reference of the scale not given here
HEK293 Ca flux – nonspecific calcium signal in parental HEK293, confirmation, counter-screen for MrgX1 antagonist project, parental HEK293 cells, Fluo-4 calcium flux | shares compounds with MrgX1 antagonist | Fluo-4 calcium fluorescence, FDSS | fluorescence ratio F(max-min)/F0 at 10 µM | actives 2% (n = 4,000);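 active means duplicate-averaged calcium fluorescence ratio at least three times the standard deviation of buffer wells, a nonspecific response in parental cells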
HEK293 Ca counter – calcium response in parental HEK293 cells, primary screen, counter-screen for MrgX1 allosteric activator project, cell-based, Fluo-4 calcium flux, duplicate; shares compounds with MrgX1 antagonist; AID 624114, 2012; Fluo-4 fluorescence ratio; active compounds read high; actives 0.4% (n = 4,000); fluorescence ratio F(max-min)/F0 at 10 µM;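 active means calcium fluorescence ratio, averaged over duplicates, at least 3 SD of the buffer-well ratio, meaning a nonspecific response in receptor-free cells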;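 further: untransfected parental HEK293 lacking MrgX1 used as counterscreen for MrgX1 allosteric activators; fluorescence change taken during the second addition on a kinetic imager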
HEK293 Ca cntr2 – calcium response in parental HEK293 cells, primary screen, counter-screen for MrgX1 agonist project, cell-based, Fluo-4 calcium flux, duplicate, agonist mode; shares compounds with MrgX1 antagonist; Fluo-4 calcium fluorescence (FDSS); active compounds read high; fluorescence ratio F(max-min)/F0 at 10 µM; actives 8.7% (n = 4,000); AID 624115, 2012;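 active means calcium fluorescence ratio at least three times the spread of buffer wells, meaning a non-specific response in parental cells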
Numbers stand for hits; i = inactive; nt = no result given. The list is not random: actives were taken first. Their share in the collection is about 3.5%.

SMILES | MrgX1 ag | RGS4 pot | MrgX1 antagonist | MrgX1 allo act | RGS4 block | MrgX1 ag reconf | HEK293 Ca flux | HEK293 Ca counter | HEK293 Ca cntr2
O=C(OCc1cc2ccccc2[nH]c1=O)c1cccs1 | 38 | i | i | i | i | i | i | i | i
Cc1cc(C)nc(/N=C(\N)Nc2ccc(CC(=O)OC(C)C)cc2)n1 | 143 | i | i | i | i | 424% | i | i | 90
COc1ccc(OC)c(N(CC(=O)N2CCCC2)S(=O)(=O)c2ccc(C)cc2)c1 | i | i | i | i | i | nt | nt | nt | nt
Cc1cc(N2CCCCC2)nc(N)n1 | 101 | i | i | i | i | 520% | i | i | 123
S=C(NCC1CCCO1)N1CCN(Cc2ccccc2Cl)CC1 (configuration not stated) | i | i | i | i | i | nt | nt | nt | nt
Cc1c(Br)c(O)c(Br)c2sc(=O)oc12 | 33 | nt | i | i | nt | 149% | i | i | i
Cc1ccc(C(=O)NC(=S)NNC(=O)c2ccccc2)cc1 | 78 | i | i | i | i | 492% | i | i | 100
Cc1ccc(C(=O)NC(=S)NNC(=O)c2ccccc2[N+](=O)[O-])cc1 | 77 | i | i | i | i | 413% | i | i | 78
CCOCCn1c(SC(C)C(C)=O)nc2c1c(=O)[nH]c(=O)n2C (configuration not stated) | 53 | i | i | i | i | i | i | i | i
O=C(Nc1nnc(-c2cccs2)o1)c1cccc(C(F)(F)F)c1 | 75 | i | i | i | i | 498% | i | i | 96
CC(C)c1ccc(OCC(=O)Nc2cccc3c2CCCC3)cc1 | i | i | i | i | i | nt | nt | nt | nt
COCCn1c(COc2cccc(OC)c2)nnc1SCC(=O)N1CCOCC1 | i | i | i | i | i | nt | nt | nt | nt
O=C(NNc1nc2cc3c(cc2s1)OCO3)c1cccc(F)c1 | i | i | i | i | i | nt | nt | nt | nt
CCOC(=O)c1ccc[n+](CC(=O)c2ccc(NC(=O)c3ccccc3)cc2)c1 | i | i | i | i | i | nt | nt | nt | nt
Nc1c(C(=O)c2ccc(Cl)cc2)sc2nsc(SCCN3CCOCC3)c12 | 39 | i | i | i | i | i | 0.48 | i | 104
CCOC(=O)C(=Cc1ccc(Br)cc1)C(=O)OCC | i | i | i | i | i | nt | nt | nt | nt
Cc1ccc(-c2cc(NC(=O)CCl)n(-c3ccccc3)n2)cc1 | 35 | i | i | i | i | 150% | i | i | i
O=C(OCCOc1ccc(Br)cc1)c1ccc(Cl)c(S(=O)(=O)N2CCOCC2)c1 | i | i | i | i | i | nt | nt | nt | nt
COc1ccc(N=Cc2c(O)c3ccccc3n2C(C)=O)cc1 | 61.6 | i | i | i | i | 583.2% | i | i | 110
Cc1onc(-c2ccccc2)c1C(=O)NC(=S)NNC(=O)c1ccccc1O | 107 | i | i | i | i | 714% | i | i | 132
OC(C#Cc1ccccn1)c1cccs1 (configuration not stated) | 44 | i | i | i | i | i | i | i | i
Cc1cc(C)cc(NC(=O)Nc2ccc(N3CCCCC3)cc2)c1 | 29.9 | i | i | i | i | i | i | i | i
O=C(CSc1nnc(Cc2ccc3c(c2)OCO3)n1C1CCCCC1)NC1CCCC1 | i | i | i | i | i | nt | nt | nt | nt
O=C(Nc1nnc(-c2ccc(F)cc2)o1)c1cc(Cl)sc1Cl | 114 | i | i | i | i | 527% | i | i | 100
CC(C)c1ccccc1OCCCCN1CCCCC1 | i | i | i | i | i | nt | nt | nt | nt
SMILES | MrgX1 ag | RGS4 pot | MrgX1 antagonist | MrgX1 allo act | RGS4 block | MrgX1 ag reconf | HEK293 Ca flux | HEK293 Ca counter | HEK293 Ca cntr2
CCCCS(=O)(=O)Nc1ccc2c(c1)ncn2C1CCCCC1 | 34.9 | i | i | i | i | 213.6% | i | i | 50.8
CCOC(=O)c1ccccc1NC(=O)N1CCn2c(C)ccc2C1CC (configuration not stated) | i | i | i | i | i | nt | nt | nt | nt
COc1ccc(-c2csc(NC(=O)CS(=O)(=O)c3ccc(F)cc3)n2)cc1OC | 55 | i | i | i | i | i | i | i | i
CN1C=CC=C/C1=C1\SC(=S)N(c2ccccc2)C1=O | i | i | i | i | i | nt | nt | nt | nt
Cc1nc(NC(=O)c2ccccc2)sc1-c1csc(Nc2cccc(F)c2)n1 | i | i | i | i | i | nt | nt | nt | nt
Cc1ccc(-c2csc(N=C(N)N)n2)c(C)c1 | 76 | i | i | i | i | 104% | i | i | i
Cc1ccccc1NC(=O)CN1CCOCC1 | 35 | i | i | i | i | i | i | i | i
Nc1nc2ccc(S(=O)(=O)N3CCCCC3)cc2s1 | 42.6 | i | i | i | i | 255.6% | i | i | 53.3
CC1=NNC(=O)/C1=C\c1cn(-c2ccccc2)nc1-c1ccc(F)cc1 | nt | i | nt | nt | i | nt | nt | nt | nt
Cc1cc(C(=O)CSc2nncn2C)c(C)n1-c1ccccc1 | i | i | i | i | i | nt | nt | nt | nt
O=C(c1ccc(S(=O)(=O)N2CCCC2)cc1)N1CCCCC1 | i | i | i | i | i | nt | nt | nt | nt
ClCC1=Nc2ccccc2Cc2ccccc21 | 29 | i | i | i | i | 111% | i | i | i
O=C(O)C/C(=C\c1cc(Cl)c2c(c1)OCO2)c1nc2ccccc2s1 | 35 | i | i | i | i | 91% | i | i | i
C[n+]1ccccc1/C=C/c1ccc([N+](=O)[O-])cc1 | i | i | i | i | i | nt | nt | nt | nt
O=C(CCl)Nc1cccc(S(=O)(=O)N2CCCCCC2)c1 | 42 | i | i | i | i | 165% | i | i | i
COc1ccc(CCNc2cc(C)nc(N)n2)cc1OC | 45 | i | i | i | i | 242% | i | i | i
